HKDC1 inhibitor = HKDC1 (human) hexokinase inhibition. recombinant HKDC1, G6PDH/diaphorase resazurin coupled fluorescence. inhibition, % at 20 µM. AID 493160. hit rate 0.16% among 340,000. Q2TB90;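 active = inhibition above about 35% when tested at 20 µM, limit read from the data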;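 also: plate controls were DMSO wells with enzyme for no effect and DMSO wells lacking enzyme for full effect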
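Test system: HK5 enzyme. Quantity: 5 µg/mL HK5 final. Reagent: glucose and ATP substrates. Schedule: 90 min reaction incubation at room temperature, dark. Technique: resazurin-to-resorufin fluorescence via G6PDH and diaphorase coupling, 525/613 nm. Control set: DMSO wells with and without enzyme mix.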
PfGluPho inh = PfG6PD (Plasmodium falciparum) enzyme inhibition; PfGluPho enzyme, NADPH resazurin-diaphorase fluorescence; AID 504690; hit rate 0.78% among 350,000; inhibition, % at 20 µM;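 active = inhibition reaching at least a set limit at 20 µM in the primary screen, cut at about 59% in these data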;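 also: 0% = DMSO wells with substrate and 100% = DMSO wells lacking glucose-6-phosphate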
APOBEC3G inh = blocks human APOBEC3G single-stranded DNA deamination; Q9HC16; recombinant A3G, ssDNA deamination FAM/TAMRA fluorescence; inhibition, % at 20 µM; hit rate 0.28% among 330,000; AID 493012;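 active = inhibition of at least 40% at 20 µM, with no more than 30% in the related APOBEC3A deaminase screen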;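 also: plate controls were DMSO wells with A3G for no effect and wells lacking A3G enzyme for full effect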
UBC9 SUMO inh = inhibitors of human SUMOylation (UBC9); P63279; HTRF SUMOylation assay, SAE1/SAE2 + UBC9, in vitro; inhibition, % at 35 µM; hit rate 0.36% among 290,000; AID 2006; in the data active = inhibition above about 50%, passing the limit was not always enough
A3A deaminase = human APOBEC3A DNA deaminase inhibition; recombinant A3A, FAM/TAMRA ssDNA deamination fluorescence; inhibition, % at 20 µM; AID 493011; hit rate 0.41% among 330,000; P31941;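 active = at least 40% inhibition at 20 µM here, with at most 30% in a related deaminase screen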;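 also: plate controls were A3A with DMSO for no effect and wells lacking A3A enzyme for full effect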
M18AAP inhibitor = PfM18AAP enzyme inhibition; recombinant PfM18AAP, H-Glu-NHMec fluorogenic cleavage; inhibition, % at 7.35 µM; hit rate 1.2% among 290,000; AID 1822;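 active = inhibition above the campaign mean inhibition over all tested compounds plus 3 SD, cut at about 28% in these data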;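 also: 0% = plate median of test compound wells and 100% = 2 mM ZnCl2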
* marks the source's active call; other numbers are inactive results. Compounds with a hit are over-represented: about 2.4% of the library has one in this group of screens.

Results for CC1(OC(=O)C2CCCC2)C(=O)C=C2C=C(c3ccsc3)N(Cc3ccco3)C=C2C1=O (stereo not given) ?
HKDC1 inhibitor: 26; PfGluPho inh: 42; APOBEC3G inh: 59; UBC9 SUMO inh: 28; A3A deaminase: 62

Results for CC(=NNC(=O)c1ccncc1)c1ccccc1O ?
HKDC1 inhibitor: -1; PfGluPho inh: -40

What do the screens show for `CCN(CC)CCOC(=O)C1(c2ccc(OC)c(OC)c2)CCCC1`?
HKDC1 inhibitor: 0; PfGluPho inh: -2; APOBEC3G inh: -4; UBC9 SUMO inh: 17; A3A deaminase: 2; M18AAP inhibitor: 3

How did Oc1ccc(-c2cnns2)c(O)c1 do in these assays?
HKDC1 inhibitor: 45*; PfGluPho inh: 44; APOBEC3G inh: -2; UBC9 SUMO inh: -4; A3A deaminase: 1; M18AAP inhibitor: 99*

Results for O=C(/C=C/c1ccco1)NC(=S)Nc1ccc(N2CCCC2)cc1 ?
HKDC1 inhibitor: 1; PfGluPho inh: 35; APOBEC3G inh: 2; UBC9 SUMO inh: 60*; A3A deaminase: 6; M18AAP inhibitor: 16

Results for CCOC(=O)C(C(C)=O)c1c(Br)c(O)c(O)c2c(C(=O)c3ccc(C)cc3)coc12 (stereo not given) ?
HKDC1 inhibitor: 10; PfGluPho inh: 25; APOBEC3G inh: -2; UBC9 SUMO inh: 26; A3A deaminase: 1; M18AAP inhibitor: 47*

Results for O=C1CCN(N=Nc2cccc(Cl)c2)N1 ?
APOBEC3G inh: 30; UBC9 SUMO inh: 5; A3A deaminase: 2; M18AAP inhibitor: 31*

How did O=C(O)c1ccc(N/N=C2/CCSc3ccc(F)cc32)cc1 do in these assays?
HKDC1 inhibitor: -2; PfGluPho inh: -6; APOBEC3G inh: 3; UBC9 SUMO inh: 2; A3A deaminase: 3; M18AAP inhibitor: 29*

How did Cc1nn(-c2nnc(NCc3ccccc3)nn2)c(C)c1Br do in these assays?
HKDC1 inhibitor: 4; PfGluPho inh: 20; APOBEC3G inh: -1; UBC9 SUMO inh: -3; A3A deaminase: 1; M18AAP inhibitor: 8

Results for O=[N+]([O-])c1ccc(N2CCN(c3ccccc3Cl)CC2)cn1 ?
HKDC1 inhibitor: 3; PfGluPho inh: -11; APOBEC3G inh: -4; UBC9 SUMO inh: 0; A3A deaminase: 1; M18AAP inhibitor: 32*

What do the screens show for `O=C(O)CCC(=O)Nc1sc2c(c1C(=O)Nc1cccc3ccccc13)CCCCC2`?
HKDC1 inhibitor: -7; PfGluPho inh: 4; APOBEC3G inh: 3; UBC9 SUMO inh: 30; A3A deaminase: 2; M18AAP inhibitor: 30*

Results for Cc1ccc(-c2c(C(=O)N/N=C/c3ccc4c(c3)OCO4)nnn2-c2nonc2N)cc1 ?
HKDC1 inhibitor: 0; PfGluPho inh: 28; APOBEC3G inh: -5; UBC9 SUMO inh: 16; A3A deaminase: -3; M18AAP inhibitor: 7

What do the screens show for `CCc1nnc(N/N=C/c2cccs2)n1N`?
HKDC1 inhibitor: -2; PfGluPho inh: 45; APOBEC3G inh: -7; UBC9 SUMO inh: 28; A3A deaminase: 0; M18AAP inhibitor: 53*

Results for CC(=C/c1ccccc1)/C=N/n1c(-c2ccco2)n[nH]c1=S ?
HKDC1 inhibitor: 8; PfGluPho inh: 11; APOBEC3G inh: 15; UBC9 SUMO inh: -12; A3A deaminase: -3; M18AAP inhibitor: 13

What do the screens show for `COc1ccc(CCNC(=O)c2ccc3nc(-c4ccco4)c(-c4ccco4)nc3c2)cc1OC`?
HKDC1 inhibitor: 27; PfGluPho inh: 62*; APOBEC3G inh: 84; UBC9 SUMO inh: 85; A3A deaminase: 74; M18AAP inhibitor: 3

What do the screens show for `O=C(NCCCO)Nc1ccc2nc(-c3ccco3)c(-c3ccco3)nc2c1`?
APOBEC3G inh: 91; UBC9 SUMO inh: 93*; A3A deaminase: 98; M18AAP inhibitor: 10

Results for CN=c1scc(-c2cccs2)n1/N=C/c1ccc(O)c(O)c1O ?
HKDC1 inhibitor: 27; PfGluPho inh: 34; APOBEC3G inh: 5; UBC9 SUMO inh: 27; A3A deaminase: 11; M18AAP inhibitor: 31*

Results for N#C/C=C1/NC(=O)c2ccccc2S1 ?
HKDC1 inhibitor: 1; PfGluPho inh: 0; APOBEC3G inh: -8; UBC9 SUMO inh: 2; A3A deaminase: -3; M18AAP inhibitor: 29*
